The values that follow come from ChEMBL document CHEMBL4402517, “Rational modification of Mannich base-type derivatives as novel antichagasic compounds: Synthesis, in vitro and in vivo evaluation” (Bioorg Med Chem, 2019).

Series [1] can be described thus: Genotoxicity in Salmonella typhimurium TA1535 harboring pSK1002 assessed as survival at 0.125 mg/ml in absence of Sprague-Dawley rat liver S9 fraction metabolic activation by SOS/umu assay relative to control. The conditions noted are these: salmonella enterica subsp. enterica serovar typhimurium, read-out: Survival. It is filed as toxicity. Summed up: (§1)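 Survival of S. typhimurium TA1535/pSK1002 exposed to a range of compound concentrations with or without S9 mix in 96-well format. Survival percentage measured as the cytotoxicity arm of the SOS/umu test. Concentrations with survival ≥80% are counted as non-cytotoxic.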

Series [2] is described as follows: Genotoxicity in Salmonella typhimurium TA1535 harboring pSK1002 assessed as survival at 0.008 mg/ml in absence of Sprague-Dawley rat liver S9 fraction metabolic activation by SOS/umu assay relative to control. Type of series: toxicity. The conditions noted are these: salmonella enterica subsp. enterica serovar typhimurium, read-out: Survival. Summed up:
as §1

Series [3] in a line: Genotoxicity in Salmonella typhimurium TA1535 harboring pSK1002 assessed as survival at 0.004 mg/ml in absence of Sprague-Dawley rat liver S9 fraction metabolic activation by SOS/umu assay relative to control. Type of series: toxicity. The settings on record: salmonella enterica subsp. enterica serovar typhimurium, read-out: Survival. A digest of the protocol:
as §1

Series [4] is described as follows: Genotoxicity in Salmonella typhimurium TA1535 harboring pSK1002 assessed as survival at 0.125 mg/ml in presence of Sprague-Dawley rat liver S9 fraction metabolic activation by SOS/umu assay relative to control. It is filed as toxicity, subcellular. The settings on record: salmonella enterica subsp. enterica serovar typhimurium, read-out: Survival. Summed up: as §1

Series [5] is described as follows: Genotoxicity in Salmonella typhimurium TA1535 harboring pSK1002 assessed as survival at 0.002 mg/ml in presence of Sprague-Dawley rat liver S9 fraction metabolic activation by SOS/umu assay relative to control. The settings on record: salmonella enterica subsp. enterica serovar typhimurium, read-out: Survival. Type of series: toxicity, subcellular. Summed up: as §1

Series [6] is described as follows: Genotoxicity in Salmonella typhimurium TA1535 harboring pSK1002 assessed as umu gene induction at 0.25 mg/ml in absence of Sprague-Dawley rat liver S9 fraction metabolic activation by SOS/umu assay relative to control. It is filed as toxicity. The conditions noted are these: salmonella enterica subsp. enterica serovar typhimurium, read-out: FC. A digest of the protocol:
(§2)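 umu induction in S. typhimurium TA1535/pSK1002, with or without S9 mix, in 96-well format. β-galactosidase read colorimetrically with ONPG substrate. Output given as relative units and induction factor (IF). The run is valid if positive controls reach IF ≥2. A compound counts as genotoxic at IF ≥2 at a concentration giving ≥80% bacterial survival.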

A short description of series [7]: Genotoxicity in Salmonella typhimurium TA1535 harboring pSK1002 assessed as umu gene induction at 0.125 mg/ml in absence of Sprague-Dawley rat liver S9 fraction metabolic activation by SOS/umu assay relative to control. The settings on record: salmonella enterica subsp. enterica serovar typhimurium, read-out: FC. Type of series: toxicity. Summed up: as §2
A short description of series [8]: Genotoxicity in Salmonella typhimurium TA1535 harboring pSK1002 assessed as umu gene induction at 0.002 mg/ml in absence of Sprague-Dawley rat liver S9 fraction metabolic activation by SOS/umu assay relative to control. Type of series: toxicity. The settings on record: salmonella enterica subsp. enterica serovar typhimurium, read-out: FC. A digest of the protocol: as §2

Series [9] concerns Trypanosoma cruzi. As to the kind of experiment: Antitrypanosomal activity against Trypanosoma cruzi MHOM/Pe/2011/Arequipa;DTU 5 epimastigote assessed as effect on parasite glycolytic pathway by measuring increase in pyruvate excretion at IC50 after 72 hrs by H NMR method relative to control. It is filed as functional. A digest of the protocol: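 Cells were spun at 800 × g for 10 min and culture supernatants analysed by 1H NMR. Catabolite peaks were expressed as % variation versus untreated parasites.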

A short description of series [10]: Inhibition of Trypanosoma cruzi MHOM/Pe/2011/Arequipa;DTU 5 epimastigote Fe-SOD. Summed up: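 Fe-SOD excreted by exponentially growing T. cruzi Arequipa epimastigotes cultured in supplemented MTL at 28 °C. Protein quantified by Bradford. SOD activity measured by the Beyer–Fridovich method. IC50 from inhibition curves by nonlinear regression. Mean of three independent determinations ± standard deviation.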

Series [11] deals with Superoxide dismutase [Cu-Zn] (Homo sapiens, UniProt P00441). In words: Inhibition of human erythrocyte CuZn-SOD. A digest of the protocol:
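Commercial human erythrocyte CuZn-SOD. Activity measured by the Beyer–Fridovich method, tested up to 50 µM.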

Series [12] can be described thus: Mutagenecity against Salmonella typhimurium TA 100 assessed as number of colonies at 200 ug/plate in presence of Sprague-Dawley rat S9 with metabolic activation measured after 48 hrs by Ames test (reference value: 47.3 +/- 5.7). It is filed as toxicity, subcellular. The conditions noted are these: salmonella enterica subsp. enterica serovar typhimurium, s9, 48 h.

Series [13] can be described thus: Mutagenecity against Salmonella typhimurium TA 102 assessed as number of colonies at 7.4 ug/plate in presence of Sprague-Dawley rat S9 with metabolic activation measured after 48 hrs by Ames test (reference value: 72 +/- 1). It is filed as toxicity, subcellular. The settings on record: salmonella enterica subsp. enterica serovar typhimurium, s9, 48 h.
A short description of series [14]: Mutagenecity against Salmonella typhimurium TA 102 assessed as number of colonies at 22.2 ug/plate in presence of Sprague-Dawley rat S9 with metabolic activation measured after 48 hrs by Ames test (reference value: 72 +/- 1). Type of series: toxicity, subcellular. The conditions noted are these: salmonella enterica subsp. enterica serovar typhimurium, s9, 48 h.

Series [15] can be described thus: Toxicity in BALB/c mouse infected with Trypanosoma cruzi MHOM/Pe/2011/Arequipa;DTU 5 bloodstream trypomastigote assessed as increase in serum total bilirubin level in acute phase at 20 mg/kg/day, po administered for 5 consecutive days starting from day 8 post infection and measured at day 14 post infection by biochemical analysis relative to control. It is filed as organism-based. The conditions noted are these: in vivo. A digest of the protocol:
(§3)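 Female BALB/c mice (10–12 weeks, 14–20 g; groups of three) were infected i.p. with 5 × 10^5 Arequipa bloodstream trypomastigotes. Dosing was oral at 20 mg/kg/day for 5 days, from day 8 pi (acute) or day 70 pi (chronic), as a 2 mg/ml suspension in 5% DMSO/0.5% HPMC; controls received vehicle. Cyclophosphamide 200 mg/kg i.p. was given at day 80 pi. Serum was collected 2 days post-treatment and at necropsy by cardiac puncture and compared with infected untreated controls.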

For series [16], the system named is Trypanosoma cruzi. As to the kind of experiment: Trypanocidal activity against Trypanosoma cruzi trypomastigote form infected in African green monkey Vero cells assessed as ratio of infected cells at 50 uM measured after 72 hrs by Giemsa staining based assay relative to control. Type of series: functional. A digest of the protocol:
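Vero cells (1 × 10^4/well, on coverslips) were infected with trypomastigotes at MOI 10:1 for 24 h and washed three times with PBS. They were treated at 3.1, 6.25, 12.5, 25 and 50 µM for 72 h at 37 °C in 5% CO2. Infected cells were counted after Giemsa staining. Triplicates, two separate determinations.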

Series [17] in a line: Toxicity in BALB/c mouse infected with Trypanosoma cruzi MHOM/Pe/2011/Arequipa;DTU 5 bloodstream trypomastigote assessed as change in serum alanine aminotransferase level in acute phase at 20 mg/kg/day, po administered for 5 consecutive days starting from day 8 post infection and measured on day 100 post infection by biochemical analysis relative to control. Type of series: organism-based. The conditions noted are these: in vivo. Summed up: as §3

A short description of series [18]: Toxicity in BALB/c mouse infected with Trypanosoma cruzi MHOM/Pe/2011/Arequipa;DTU 5 bloodstream trypomastigote assessed as increase in serum total bilirubin level in acute phase at 20 mg/kg/day, po administered for 5 consecutive days and measured on day 100 post infection by biochemical analysis relative to control. Type of series: organism-based. The conditions noted are these: in vivo.

The nature of series [19]: Toxicity in BALB/c mouse infected with Trypanosoma cruzi MHOM/Pe/2011/Arequipa;DTU 5 bloodstream trypomastigote assessed as decrease in serum uric acid level in chronic phase at 20 mg/kg/day, po administered for 5 consecutive days starting from day 70 post infection and measured at day 76 post infection relative to control. It is filed as organism-based. Also noted: scale not given: the % may be the effect or the level left. The settings on record: in vivo. A digest of the protocol:
as §3

The nature of series [20]: Toxicity in BALB/c mouse infected with Trypanosoma cruzi MHOM/Pe/2011/Arequipa;DTU 5 bloodstream trypomastigote assessed as increase in serum aspartate aminotransferase level in acute phase at 20 mg/kg/day, po administered for 5 consecutive days starting from day 8 post infection and measured at day 14 post infection by biochemical analysis relative to control. It is filed as organism-based. The settings on record: in vivo.

SMILES strings stand for the structures. A value given as a limit tells only on which side of the number the result lay.

Sequence of Superoxide dismutase [Cu-Zn] (P00441 whole entry): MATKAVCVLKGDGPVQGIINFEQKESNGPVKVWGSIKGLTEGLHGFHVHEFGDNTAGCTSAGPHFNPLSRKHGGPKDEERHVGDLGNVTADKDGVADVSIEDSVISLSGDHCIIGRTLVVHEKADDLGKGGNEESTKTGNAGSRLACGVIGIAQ

For the molecule `O=C(CCN1CCN(c2ccc(Cl)cc2)CC1)c1ccc(O)cc1`, the figures for the viability at 0.125 mg/ml in series [1] and in series [4] were 198% and 113%, respectively. For the same molecule, the viability at 0.008 mg/ml in series [2] was 128%. In [3], the viability at 0.004 mg/ml worked out at 140%. Moreover, in series [5], the viability at 0.002 mg/ml worked out at 111%. For the same molecule, the fold induction at 0.25 mg/ml in series [6] is 0.49. In addition, the fold induction at 0.125 mg/ml in series [7] was determined as 0.45. Further, the fold induction at 0.002 mg/ml in series [8] turned out to be 0.78. For the same molecule, the Activity was 36% in series [9]; 42.3 in series [12]; 75 in series [13]; 84.7 in [14]; “<= 10%” in series [15]. The figures for the IC50 in [10] and in [11] were 3.9 µM and above 50 µM, respectively.

Regarding `O=C(CCN1CCN(c2ccc(C(F)(F)F)cc2)CC1)c1ccc(O)cc1`, the Ratio in series [16] came out at 7%. In addition, the viability at 0.125 mg/ml is 122% in series [1] and 138% in series [4]. In addition, the viability at 0.008 mg/ml in series [2] stood at 133%. Moreover, the viability at 0.004 mg/ml in series [3] was found to be 127%. Also, the viability at 0.002 mg/ml in series [5] amounted to 108%. Besides, in series [6], the fold induction at 0.25 mg/ml was 0.52. In [7], the fold induction at 0.125 mg/ml turned out to be 0.7. For the same molecule, the fold induction at 0.002 mg/ml in series [8] came out at 0.74. For the same molecule, the Activity in [17] is reported as above 10%; in series [18] it was above 40%; in series [19], “<= 20%”; in series [15], above 40%. Moreover, the IC50 in [10] is 4.3 µM; in series [11], above 50 µM.

Consider `O=C(Cn1ccnc1[N+](=O)[O-])NCc1ccccc1` [BENZNIDAZOLE], for which the Ratio in series [16] came to 18%. Also, the figures for the Activity entry in series [20], in [17] and in [19] were “<= 20%”, above 10% and “<= 30%”, respectively.
